{"source": "ChEMBL document CHEMBL4138312", "about": "(J Med Chem, 2018)", "key": {"[1]": {"test": "Volume of distribution at steady state in CD1 mouse at 3 mg/kg, iv by LC/MS/MS analysis", "format": "ADME, organism-based", "details": "in vivo, read-out: Vdss", "how_it_was_run": "(§1)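 Mouse pharmacokinetics after a single iv dose of 3 mg/kg in 10% HPbCD + 5% dextrose in WFI at pH 4. Plasma clearance, half-life and steady-state volume of distribution were derived.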"}, "[2]": {"test": "AUC in CD1 mouse at 10 mg/kg, po by LC/MS/MS analysis", "format": "ADME, organism-based", "details": "in vivo", "how_it_was_run": "(§2)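 Mouse pharmacokinetics after oral dosing at 10 or 50 mg/kg. The 10 mg/kg dose was given in 10% HPbCD + 5% dextrose in WFI at pH 4. The 50 mg/kg dose was given in 5% SBECD in WFI at pH 2. Plasma exposure (AUC), half-life and oral bioavailability were derived.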"}, "[3]": {"target": "T1, Tyrosine-protein kinase JAK1 (Homo sapiens, UniProt P23458)", "T1 sequence (P23458 whole entry)": "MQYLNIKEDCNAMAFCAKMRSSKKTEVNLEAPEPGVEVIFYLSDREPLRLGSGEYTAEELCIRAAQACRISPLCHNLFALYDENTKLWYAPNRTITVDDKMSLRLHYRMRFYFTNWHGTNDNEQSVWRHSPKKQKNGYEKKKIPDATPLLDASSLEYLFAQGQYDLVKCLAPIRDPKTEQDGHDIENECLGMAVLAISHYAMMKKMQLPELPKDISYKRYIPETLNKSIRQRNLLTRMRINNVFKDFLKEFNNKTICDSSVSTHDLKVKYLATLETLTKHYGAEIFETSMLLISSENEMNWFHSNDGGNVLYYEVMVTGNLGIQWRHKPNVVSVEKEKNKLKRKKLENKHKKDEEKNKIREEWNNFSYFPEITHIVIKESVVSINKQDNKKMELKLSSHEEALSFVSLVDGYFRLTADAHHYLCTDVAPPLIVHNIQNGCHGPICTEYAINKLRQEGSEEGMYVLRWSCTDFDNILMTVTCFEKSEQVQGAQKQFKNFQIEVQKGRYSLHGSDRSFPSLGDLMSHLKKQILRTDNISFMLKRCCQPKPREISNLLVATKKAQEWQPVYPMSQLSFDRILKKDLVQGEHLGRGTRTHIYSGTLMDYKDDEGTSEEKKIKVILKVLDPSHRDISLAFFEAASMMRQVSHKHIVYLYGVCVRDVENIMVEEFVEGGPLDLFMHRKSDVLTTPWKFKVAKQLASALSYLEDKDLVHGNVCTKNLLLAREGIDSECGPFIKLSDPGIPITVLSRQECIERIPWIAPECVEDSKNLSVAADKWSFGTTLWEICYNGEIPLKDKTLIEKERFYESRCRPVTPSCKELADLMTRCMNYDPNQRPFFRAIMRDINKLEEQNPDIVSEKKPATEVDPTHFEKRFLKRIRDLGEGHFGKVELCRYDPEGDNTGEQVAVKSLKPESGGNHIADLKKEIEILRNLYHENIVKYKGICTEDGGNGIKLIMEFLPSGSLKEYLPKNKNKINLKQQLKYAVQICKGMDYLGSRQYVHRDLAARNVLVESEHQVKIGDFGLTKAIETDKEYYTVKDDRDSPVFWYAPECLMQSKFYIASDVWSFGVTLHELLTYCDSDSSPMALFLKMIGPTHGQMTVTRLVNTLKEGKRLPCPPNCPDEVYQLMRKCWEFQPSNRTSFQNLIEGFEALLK", "test": "Inhibition of JAK1 in human NCI-H1975 cells assessed as reduction in STAT3 phosphorylation after 1 hr by ELISA", "format": "cell-based", "how_it_was_run": "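Cellular mode-of-action assay in NCI-H1975 cells, read as inhibition of STAT3 phosphorylation. EC50 was derived.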"}, "[4]": {"target": "T2, Tyrosine-protein kinase JAK3 (Homo sapiens) (UniProt P52333)", "T2 sequence (whole entry)": "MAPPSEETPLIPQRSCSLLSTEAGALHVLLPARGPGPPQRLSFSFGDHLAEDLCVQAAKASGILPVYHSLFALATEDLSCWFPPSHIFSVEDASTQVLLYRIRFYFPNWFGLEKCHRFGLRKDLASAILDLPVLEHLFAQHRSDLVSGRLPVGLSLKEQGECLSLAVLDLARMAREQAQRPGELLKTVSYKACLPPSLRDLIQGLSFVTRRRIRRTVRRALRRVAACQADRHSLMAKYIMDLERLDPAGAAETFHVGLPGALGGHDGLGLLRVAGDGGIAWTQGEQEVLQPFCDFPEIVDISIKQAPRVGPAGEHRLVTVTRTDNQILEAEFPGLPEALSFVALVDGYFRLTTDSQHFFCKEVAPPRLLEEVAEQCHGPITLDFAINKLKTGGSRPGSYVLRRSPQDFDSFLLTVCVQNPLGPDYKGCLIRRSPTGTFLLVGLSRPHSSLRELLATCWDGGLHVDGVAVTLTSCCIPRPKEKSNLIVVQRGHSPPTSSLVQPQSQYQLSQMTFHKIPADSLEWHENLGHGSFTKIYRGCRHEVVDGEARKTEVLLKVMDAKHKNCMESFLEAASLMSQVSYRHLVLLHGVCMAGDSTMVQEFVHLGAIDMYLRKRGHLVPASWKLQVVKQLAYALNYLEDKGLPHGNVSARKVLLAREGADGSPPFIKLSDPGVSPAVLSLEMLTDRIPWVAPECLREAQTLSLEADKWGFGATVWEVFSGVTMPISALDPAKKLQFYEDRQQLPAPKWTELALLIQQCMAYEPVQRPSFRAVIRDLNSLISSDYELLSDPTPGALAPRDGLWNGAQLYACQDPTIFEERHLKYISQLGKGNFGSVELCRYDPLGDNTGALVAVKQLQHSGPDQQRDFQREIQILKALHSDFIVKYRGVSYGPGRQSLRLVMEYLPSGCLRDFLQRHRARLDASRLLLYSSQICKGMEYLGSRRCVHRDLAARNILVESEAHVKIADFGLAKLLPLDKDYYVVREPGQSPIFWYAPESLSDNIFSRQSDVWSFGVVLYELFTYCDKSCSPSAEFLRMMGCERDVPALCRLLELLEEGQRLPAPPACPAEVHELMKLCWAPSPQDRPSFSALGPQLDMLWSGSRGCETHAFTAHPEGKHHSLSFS", "test": "Inhibition of recombinant human GST-tagged JAK3 (781 to 1124 residues) expressed in baculovirus at 1 uM", "how_it_was_run": "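Single-concentration screen at 1 μM across a panel of 386 kinases to profile broad kinase selectivity.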"}, "[5]": {"target": "T1, Tyrosine-protein kinase JAK1", "test": "Inhibition of cytoplasmic recombinant human GST-tagged JAK1 (886 to 1154 residues) expressed in insect cells using FITC-C6-KKHTDDGYMPMSPGVA-NH as substrate after 10 mins by caliper assay", "how_it_was_run": "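Biochemical kinase inhibition IC50 measured at 5 mM ATP. Values are the geometric mean of at least two independent experiments.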"}, "[6]": {"test": "Half life in CD1 mouse at 3 mg/kg, iv by LC/MS/MS analysis", "format": "ADME, organism-based", "details": "in vivo", "how_it_was_run": "as §1"}, "[7]": {"target": "T3, NUAK family SNF1-like kinase 1 (Homo sapiens) (UniProt O60285)", "T3 sequence (whole entry)": "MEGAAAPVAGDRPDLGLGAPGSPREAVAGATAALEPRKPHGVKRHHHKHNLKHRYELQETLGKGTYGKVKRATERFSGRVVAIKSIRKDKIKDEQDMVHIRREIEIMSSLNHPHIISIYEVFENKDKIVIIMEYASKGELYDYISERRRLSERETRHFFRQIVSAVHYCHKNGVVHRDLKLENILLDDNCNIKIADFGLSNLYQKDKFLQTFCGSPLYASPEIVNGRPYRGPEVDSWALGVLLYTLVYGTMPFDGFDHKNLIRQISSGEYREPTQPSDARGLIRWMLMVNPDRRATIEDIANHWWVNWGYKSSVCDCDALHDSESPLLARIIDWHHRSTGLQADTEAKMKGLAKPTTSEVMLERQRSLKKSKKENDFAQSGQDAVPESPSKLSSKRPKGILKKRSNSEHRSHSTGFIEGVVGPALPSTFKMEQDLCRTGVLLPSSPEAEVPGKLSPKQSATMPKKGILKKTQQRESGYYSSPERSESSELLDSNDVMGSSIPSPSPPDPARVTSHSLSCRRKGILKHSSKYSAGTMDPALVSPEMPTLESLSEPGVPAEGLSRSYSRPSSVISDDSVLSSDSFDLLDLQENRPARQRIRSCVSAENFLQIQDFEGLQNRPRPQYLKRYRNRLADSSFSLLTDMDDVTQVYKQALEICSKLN", "test": "Inhibition of recombinant human full length His-tagged NUAK1 expressed in baculovirus at 1 uM", "how_it_was_run": "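Kinase panel of 386 kinases, each screened at a single concentration of 1 μM.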"}, "[8]": {"test": "Half life in CD1 mouse at 10 mg/kg, po administered via gavage by LC/MS/MS analysis", "format": "ADME, organism-based", "details": "in vivo", "how_it_was_run": "as §2"}, "Mus musculus [9]": {"test_system": "Mus musculus", "test": "In vivo inhibition of JAK1 in tumors of human NCI-H1975 cells xenografted in NCr nude mouse assessed as decrease in STAT3 phosphorylation at 50 mg/kg, po after 2 hrs by ELISA", "format": "functional, organism-based", "how_it_was_run": "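NCI-H1975 xenograft-bearing mice received single oral gavage doses of 1, 3, 10, 30, 50 or 100 mg/kg. Animals were sacrificed at 2 h, with an extra 6 h group at 50 mg/kg. Tumour pSTAT3 was measured as % inhibition, and plasma drug concentration was measured in parallel. Significance was tested by Student's t-test versus vehicle control.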"}, "Mus musculus [10]": {"test_system": "Mus musculus", "test": "Time above EC50 for inhibition of JAK1 in CD1 mouse at 50 mg/kg, po administered via gavage", "details": "in vivo"}, "[11]": {"test": "AUC in CD1 mouse at 50 mg/kg, po administered via gavage by LC/MS/MS analysis", "format": "ADME, organism-based", "details": "in vivo", "how_it_was_run": "as §2"}}, "data": [{"smiles": "CC[C@@H](C)Nc1nc(Nc2cc(N3C[C@@H]4C[C@H]3CN4C)cnc2F)ncc1C", "values": [{"measurement": "Vd", "setting": "[1]", "result": 10.3, "unit": "L/kg"}, {"measurement": "AUC", "setting": "[2]", "result": 2.65, "unit": "µM·h"}, {"measurement": "EC50", "setting": "[3]", "result": 30, "unit": "nM"}, {"measurement": "inhibition", "setting": "[4]", "result": 46, "unit": "%"}, {"measurement": "IC50", "setting": "[5]", "result": 34, "unit": "nM"}, {"measurement": "half-life", "setting": "[6]", "result": 2.4, "unit": "h"}, {"measurement": "inhibition", "setting": "[7]", "result": 71, "unit": "%"}, {"measurement": "half-life", "setting": "[8]", "result": 4.7, "unit": "h"}, {"measurement": "inhibition", "setting": "Mus musculus [9]", "result": "Dose-dependent effect"}, {"measurement": "Time", "setting": "Mus musculus [10]", "result": 12, "unit": "h"}, {"measurement": "AUC", "setting": "[11]", "result": 18.9, "unit": "µM·h"}]}]}
